Experimental data taken from ChEMBL document CHEMBL5705892, “MK-2206, an allosteric Akt inhibitor, enhances antitumor efficacy by standard chemotherapeutic agents or molecular targeted drugs in vitro and in vivo” (Mol Cancer Ther, 2010).
Activity calls are given as the source filed them. No cut-off for these calls is given here.

Columns and labels:
SK-BR-3 [1] = assay: Synergistic antiproliferative activity against human SK-BR-3 cells assessed as combination index at ED75 measured after 72 hrs in presence of lapatinib by celltiter-glo assay; format: functional
NCI-H1703 = assay: Synergistic antiproliferative activity against human NCI-H1703 cells assessed as combination index at ED25 to ED90 measured after 72 hrs in presence of gemcitabine by celltiter-glo assay; format: functional
NCI-H23 [2] = assay: Synergistic antiproliferative activity against human NCI-H23 cells assessed as combination index at ED75 measured after 72 hrs in presence of erlotinib by celltiter-glo assay; format: functional
NCI-N87 [3] = assay: Synergistic antiproliferative activity against human NCI-N87 cells assessed as combination index at ED75 measured after 96 hrs in presence of lapatinib by celltiter-glo assay; format: functional
MDA-MB-468 = assay: Synergistic antiproliferative activity against human MDA-MB-468 cells assessed as combination index at ED75 measured after 72 hrs in presence of docetaxel by celltiter-glo assay; format: functional
Method in brief: (§1)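 Cells grown in RPMI 1640 with 10% heat-inactivated FBS at 37°C, 5% CO₂. Seeded at 2 to 3 × 10³ per well; drugs added 24 h later. […] Viability read as cellular ATP by CellTiter-Glo. CI calculated by Chou–Talalay from median-effect plots at ED50, ED75 and ED90.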

A-431 [4] = assay: Synergistic antiproliferative activity against human A-431 cells assessed as combination index at ED75 measured after 72 hrs in presence of erlotinib by celltiter-glo assay; format: functional
Method in brief: (§2)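 Cells were seeded at 2–3 × 10³ per well in RPMI 1640 with 10% FBS. At 24 h, MK-2206 and the partner drug were added simultaneously at constant concentration ratios spanning each agent's IC₅₀, for 72 h. Growth was read as cellular ATP by CellTiter-Glo. CI was taken from median-effect plots of each agent alone and in combination (Chou–Talalay), at ED₅₀, ED₇₅ and ED₉₀.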

A2780 [5] = assay: Cell cycle arrest in human A2780 cells assessed as increase in accumulation of cells at sub-G1 phase measured after 72 hrs in presence of doxorubicin by propidium iodide staining based flow cytometry; format: functional
NCI-N87 [6] = assay: Synergistic antiproliferative activity against lapatinib pretreated human NCI-N87 cells assessed as combination index at ED90 measured after 72 hrs by celltiter-glo assay; format: functional
A-431 [7] = assay: Antiproliferative activity against human A-431 cells assessed as reduction in cell proliferation measured after 72 hrs by celltiter-glo assay; format: functional, cell-based; conditions: A-431, 72 h
Method in brief: (§3)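 Cells in RPMI 1640 with 10% heat-inactivated FBS at 37°C and 5% CO₂ were seeded at 2 to 3 × 10³ per well. […] Growth was read as cellular ATP by CellTiter-Glo.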

NCI-H292 [8] = assay: Induction of apoptosis in human NCI-H292 cells assessed as increase in caspase-3/7 activity measured after 48 hrs in presence of erlotinib by caspase-glo 3/7 assay; format: functional, cell-based; conditions: dose <= 3.0 µmol/L
Method in brief: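 Caspase-3/7 activity was measured by Caspase-Glo 3/7 and expressed as fold over DMSO vehicle control. The experiment was done twice.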

Calu-6 = assay: Synergistic antiproliferative activity against human Calu-6 cells assessed as combination index at ED90 measured after 72 hrs in presence of erlotinib by celltiter-glo assay; format: functional; method in brief: as §1
NCI-H460 [9] = assay: Synergistic antiproliferative activity against human NCI-H460 cells assessed as combination index at ED90 measured after 72 hrs in presence of doxorubicin by celltiter-glo assay; format: functional
SK-OV-3 [10] = assay: Synergistic antiproliferative activity against human SK-OV-3 cells assessed as combination index at ED90 measured after 72 hrs in presence of lapatinib by celltiter-glo assay; format: functional
NCI-H292 [11] = assay: Synergistic antiproliferative activity against human NCI-H292 cells assessed as combination index at ED50 measured after 72 hrs in presence of erlotinib by celltiter-glo assay; format: functional
SK-OV-3 [12] = assay: Antiproliferative activity against human SK-OV-3 cells assessed as reduction in cell proliferation measured after 72 hrs by celltiter-glo assay; format: functional, cell-based; conditions: SK-OV-3, 72 h; method in brief: as §3
NCI-H460 [13] = assay: Synergistic antiproliferative activity against human NCI-H460 cells assessed as combination index at ED50 measured after 72 hrs in presence of gemcitabine by celltiter-glo assay; format: functional
[14] = molecular target: RAC-alpha serine/threonine-protein kinase (Homo sapiens) (UniProt P31749); assay: Inhibition of AKT phosphorylation at S473 residue in human NCI-H661 cells at 3 umol/L measured after 4 to 24 hrs in presence of carboplatin by MSD assay; conditions: time 4-24 hrs
Sequence of RAC-alpha serine/threonine-protein kinase (Homo sapiens) (P31749 whole entry): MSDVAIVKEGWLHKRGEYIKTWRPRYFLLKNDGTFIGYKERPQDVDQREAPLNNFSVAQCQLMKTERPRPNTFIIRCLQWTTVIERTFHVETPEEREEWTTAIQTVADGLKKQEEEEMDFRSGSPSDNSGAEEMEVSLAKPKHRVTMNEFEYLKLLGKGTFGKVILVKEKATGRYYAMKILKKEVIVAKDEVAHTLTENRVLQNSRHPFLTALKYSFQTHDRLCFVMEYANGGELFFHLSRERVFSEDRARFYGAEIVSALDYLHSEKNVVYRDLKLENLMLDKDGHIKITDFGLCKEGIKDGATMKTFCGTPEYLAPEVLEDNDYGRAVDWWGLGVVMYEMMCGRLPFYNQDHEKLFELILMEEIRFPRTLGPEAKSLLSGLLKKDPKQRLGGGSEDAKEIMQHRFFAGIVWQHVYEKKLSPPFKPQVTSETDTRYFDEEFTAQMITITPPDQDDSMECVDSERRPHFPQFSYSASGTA

SK-BR-3 [15] = assay: Synergistic antiproliferative activity against human SK-BR-3 cells assessed as combination index at ED75 measured after 72 hrs in presence of docetaxel by celltiter-glo assay; format: functional
[16] = Toxicity in human NCI-H460 cells xenografted CD1 nude mouse assessed as body weight loss at 120 mg/kg, po administered 3 times per week for 2 weeks measured on day 14 to 16 in presence of carboplatin; format: organism-based; conditions: in vivo, 336 h, time 14-16 day
Method in brief: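 NCI-H460 cells in 50% Matrigel/PBS injected s.c. into flank of CD1-nude mice; randomized at mean tumour 0.2 cm³ (n = 5). MK-2206 in 30% Captisol, 120 mg/kg p.o. days 0, 2, 4, 7, 9, 11. Carboplatin 50 mg/kg i.v. in saline days 0 and 7 (from day 12 after implant), or gemcitabine 100 mg/kg i.v. in saline days 0 and 7 (from day 8). Body weight monitored.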

SK-BR-3 [17] = assay: Synergistic antiproliferative activity against human SK-BR-3 cells assessed as combination index at ED50 measured after 72 hrs in presence of docetaxel by celltiter-glo assay; format: functional
HCC70 = assay: Synergistic antiproliferative activity against human HCC70 cells assessed as combination index at ED75 measured after 72 hrs in presence of lapatinib by celltiter-glo assay; format: functional; method in brief: as §1
UMC-11 = assay: Synergistic antiproliferative activity against human UMC-11 cells assessed as combination index at ED25 to ED90 measured after 72 hrs in presence of gemcitabine by celltiter-glo assay; format: functional
NCI-H23 [18] = assay: Synergistic antiproliferative activity against human NCI-H23 cells assessed as combination index at ED50 measured after 72 hrs in presence of erlotinib by celltiter-glo assay; format: functional
A2780 [19] = assay: Synergistic antiproliferative activity against human A2780 cells assessed as combination index at ED75 measured after 72 hrs in presence of camptothecin by celltiter-glo assay; format: functional; method in brief: as §2
[20] = molecular target: RAC-alpha serine/threonine-protein kinase (Homo sapiens) (UniProt P31749); assay: Inhibition of AKT phosphorylation at S473 residue in human HCC70 cells at 1 umol/L measured after 3 to 24 hrs by Western blot analysis; format: cell-based; conditions: dose 1.0 µmol/L, time 3-24 hrs
Method in brief: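 HCC70 cells at ~70% confluence were exposed to 10 µmol/L lapatinib, 1 µmol/L MK-2206, or both, for 0, 3, 6, 12 or 24 h. Lysates were prepared in Triton X-100/Tris buffer (pH 7.5) with protease and phosphatase inhibitors. Immunoblots after SDS-PAGE and nitrocellulose transfer were probed for pAkt and pS6.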

Cl.NC1(c2ccc(-c3nc4ccn5c(=O)[nH]nc5c4cc3-c3ccccc3)cc2)CCC1
CI75 (SK-BR-3 [1]): 0.19
CI (NCI-H1703): 0.43
CI75 (NCI-H23 [2]): 0.46
CI75 (NCI-N87 [3]): 0.18
CI75 (MDA-MB-468): 0.8
CI75 (A-431 [4]): 0.21
Activity (A2780 [5]): Dose-Dependent Effect
CI90 (NCI-N87 [6]): 0.18
IC50 (A-431 [7]): 5.5 µM
Activity (NCI-H292 [8]): Dose-Dependent Effect
CI90 (Calu-6): 0.13
CI90 (NCI-H460 [9]): 0.17
CI90 (SK-OV-3 [10]): 0.25
CI50 (NCI-H292 [11]): 0.44
IC50 (SK-OV-3 [12]): 5.1 µM
CI50 (NCI-H460 [13]): 0.33
inhibition [14]: Active
CI75 (SK-BR-3 [15]): 0.7
Activity [16]: Non-Toxic
CI50 (SK-BR-3 [17]): 0.8
CI75 (HCC70): 0.28
CI (UMC-11): 0.53
CI50 (NCI-H23 [18]): 0.32
CI75 (A2780 [19]): 0.4
inhibition [20]: Active
